In ChEMBL document CHEMBL1156940, “Modified cap group suberoylanilide hydroxamic acid histone deacetylase inhibitor derivatives reveal improved selective antileukemic activity” (J Med Chem, 2010):
Active and inactive are the calls of the source. No cut-off for these calls is given here.

Experiments:
Mus musculus [1] = assay: Toxicity in FVB mouse assessed as effect on number of WBC at 50 mg/kg, po administered 5 times per week for 2 weeks (reference value: 9.1 +/- 0.2 10^3/mm^3); format: organism-based; set-up: dose 50 mg/kg, route oral; settings: in vivo, 336 h
Procedure, shortened: (§1)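 8-week-old FVB mice were housed specific-pathogen-free and randomly assigned, n = 3 per group. They received 50 mg/kg compound or vehicle alone by oral gavage, five times weekly for 2 weeks. Body weight and survival were monitored. Differential blood counts came from nonlethal retro-orbital bleeds before study (J-5), during study (J5) and at end point (J12). Values are means ± spread for n = 3.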

[2] = Therapeutic ratio, EC50 for human PBMC to EC50 for human 937 cells; settings: human PBMC versus human 937 cells
Mus musculus [3] = assay: Toxicity in FVB mouse assessed as effect on number of RBC at 50 mg/kg, po administered 5 times per week for 2 weeks measured during test (reference value: 8.1 +/- 0.2 10^6/mm^3); format: organism-based; set-up: dose 50 mg/kg, route oral; settings: in vivo, 336 h; procedure, shortened: as §1
U-937 = assay: Antiproliferative activity against human U937 cells after 48 hrs by cell titer-glo assay; format: functional, cell-based; settings: U-937, 48 h
Procedure, shortened: (§2)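 Cells kept in RPMI-1640 with 10% FBS at 37 °C, 5% CO2. 10^4 suspension cells were plated immediately before dosing. Compounds were added at 0.1–100 µM, final 1% DMSO, with DMSO vehicle control, and incubated 48 h. CellTiter-Glo luminescence was read. EC50 is the dose reducing luminescence to 50% of untreated cultures.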

[4] = molecular target: Histone deacetylase 1 (Homo sapiens) (UniProt Q13547); assay: Inhibition of recombinant FLAG-tagged HDAC1 assessed as [3H]acetic acid release preincubated for 30 mins measured after 2 hrs by scintillation counting
Procedure, shortened: (§3)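 FLAG-tagged HDAC1 or HDAC6 was immunopurified from stably expressing cell lines and washed in HDAC buffer (10 mM Tris-HCl pH 8.0, 10 mM NaCl, 10% glycerol). Enzyme was preincubated with inhibitor (1 µM) for 30 min at 4 °C, then given 20 000 cpm [3H]peracetylated H4 peptide for 2 h at 37 °C. The reaction was stopped with acetic acid/HCl, extracted into ethyl acetate, and released [3H]acetate counted by scintillation.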

HT-29 = assay: Antiproliferative activity against human HT-29 cells after 48 hrs by cell titer-glo assay; format: functional, cell-based; settings: HT-29, 48 h
Mus musculus [5] = assay: Toxicity in FVB mouse assessed as mortality at 50 mg/kg, po administered 5 times per week for 2 weeks measured up to 1 month; format: organism-based; set-up: dose 50 mg/kg, route oral; settings: in vivo, 336 h
Procedure, shortened: (§4)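 8-week-old Fvb mice, SPF-housed in ventilated cages with acidified water, randomly assigned (n = 3 per group) to compound or solvent-only vehicle. Dosing was by oral gavage five times weekly for 2 weeks. Survival was monitored with body weight and blood counts during dosing, and deaths were also recorded during the month after treatment stopped.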

K562 = assay: Antiproliferative activity against human K562 cells after 48 hrs by cell titer-glo assay; format: functional, cell-based; settings: K562, 48 h; procedure, shortened: as §2
Mus musculus [6] = assay: Toxicity in FVB mouse assessed as effect on number of WBC at 50 mg/kg, po administered 5 times per week for 2 weeks measured during test (reference value: 9.1 +/- 0.2 10^3/mm^3); format: organism-based; set-up: dose 50 mg/kg, route oral; settings: in vivo, 336 h; procedure, shortened: as §1
Mus musculus [7] = assay: Toxicity in FVB mouse assessed as effect on mean cell volume of red cells at 50 mg/kg, po administered 5 times per week for 2 weeks measured during test (reference value: 43.7 +/- 0.4 microm^3); format: organism-based; set-up: dose 50 mg/kg, route oral; settings: in vivo, 336 h; procedure, shortened: as §1
Mus musculus [8] = assay: Toxicity in FVB mouse assessed as effect on body weight at 50 mg/kg, po administered 5 times per week for 2 weeks measured during test; format: organism-based; set-up: dose 50 mg/kg, route oral; settings: in vivo, 336 h; procedure, shortened: as §1
Jurkat = assay: Antiproliferative activity against human Jurkat JA16 cells after 48 hrs by cell titer-glo assay; format: functional, cell-based
Mus musculus [9] = assay: Toxicity in FVB mouse assessed as effect on hematocrit at 50 mg/kg, po administered 5 times per week for 2 weeks measured during test; format: organism-based; set-up: dose 50 mg/kg, route oral; settings: in vivo, 336 h; procedure, shortened: as §1
Mus musculus [10] = assay: Toxicity in FVB mouse assessed as effect on mean platelet volume at 50 mg/kg, po administered 5 times per week for 2 weeks (reference value: 8.8 +/- 0.1 microm^3); format: organism-based; set-up: dose 50 mg/kg, route oral; settings: in vivo, 336 h; procedure, shortened: as §1
Mus musculus [11] = assay: Toxicity in FVB mouse assessed as effect on number of platelets at 50 mg/kg, po administered 5 times per week for 2 weeks (reference value: 514 +/- 42.8 10^3/mm^3); format: organism-based; set-up: dose 50 mg/kg, route oral; settings: in vivo, 336 h; procedure, shortened: as §1
Mus musculus [12] = assay: Toxicity in FVB mouse assessed as effect on number of platelets at 50 mg/kg, po administered 5 times per week for 2 weeks measured during test (reference value: 454 +/- 93 10^3/mm^3); format: organism-based; set-up: dose 50 mg/kg, route oral; settings: in vivo, 336 h; procedure, shortened: as §1
Mus musculus [13] = assay: Toxicity in FVB mouse assessed as effect on mean cell volume of red cells at 50 mg/kg, po administered 5 times per week for 2 weeks (reference value: 43.9 +/- 0.5 microm^3); settings: in vivo, 336 h
Mus musculus [14] = assay: Toxicity in FVB mouse assessed as mortality at 50 mg/kg, po administered 5 times per week for 2 weeks; format: organism-based; set-up: dose 50 mg/kg, route oral; settings: in vivo, 336 h; procedure, shortened: as §4
SK-BR-3 = assay: Antiproliferative activity against human SK-BR-3 cells after 48 hrs by cell titer-glo assay; format: functional, cell-based; settings: SK-BR-3, 48 h
Mus musculus [15] = assay: Toxicity in FVB mouse assessed as effect on number of RBC at 50 mg/kg, po administered 5 times per week for 2 weeks (reference value: 7.7 +/- 0.1 10^6/mm^3); format: organism-based; set-up: dose 50 mg/kg, route oral; settings: in vivo, 336 h; procedure, shortened: as §1
Mus musculus [16] = assay: Toxicity in FVB mouse assessed as effect on body weight at 50 mg/kg, po administered 5 times per week for 2 weeks; format: organism-based; set-up: dose 50 mg/kg, route oral; settings: in vivo, 336 h; procedure, shortened: as §1
Mus musculus [17] = assay: Toxicity in FVB mouse assessed as effect on hematocrit at 50 mg/kg, po administered 5 times per week for 2 weeks; format: organism-based; set-up: dose 50 mg/kg, route oral; settings: in vivo, 336 h; procedure, shortened: as §1
[18] = molecular target: T1, Protein deacetylase HDAC6 (Homo sapiens) (UniProt Q9UBN7); assay: Inhibition of recombinant FLAG-tagged HDAC6 assessed as [3H]acetic acid release preincubated for 30 mins measured after 2 hrs by scintillation counting; procedure, shortened: as §3
T1 sequence (whole entry): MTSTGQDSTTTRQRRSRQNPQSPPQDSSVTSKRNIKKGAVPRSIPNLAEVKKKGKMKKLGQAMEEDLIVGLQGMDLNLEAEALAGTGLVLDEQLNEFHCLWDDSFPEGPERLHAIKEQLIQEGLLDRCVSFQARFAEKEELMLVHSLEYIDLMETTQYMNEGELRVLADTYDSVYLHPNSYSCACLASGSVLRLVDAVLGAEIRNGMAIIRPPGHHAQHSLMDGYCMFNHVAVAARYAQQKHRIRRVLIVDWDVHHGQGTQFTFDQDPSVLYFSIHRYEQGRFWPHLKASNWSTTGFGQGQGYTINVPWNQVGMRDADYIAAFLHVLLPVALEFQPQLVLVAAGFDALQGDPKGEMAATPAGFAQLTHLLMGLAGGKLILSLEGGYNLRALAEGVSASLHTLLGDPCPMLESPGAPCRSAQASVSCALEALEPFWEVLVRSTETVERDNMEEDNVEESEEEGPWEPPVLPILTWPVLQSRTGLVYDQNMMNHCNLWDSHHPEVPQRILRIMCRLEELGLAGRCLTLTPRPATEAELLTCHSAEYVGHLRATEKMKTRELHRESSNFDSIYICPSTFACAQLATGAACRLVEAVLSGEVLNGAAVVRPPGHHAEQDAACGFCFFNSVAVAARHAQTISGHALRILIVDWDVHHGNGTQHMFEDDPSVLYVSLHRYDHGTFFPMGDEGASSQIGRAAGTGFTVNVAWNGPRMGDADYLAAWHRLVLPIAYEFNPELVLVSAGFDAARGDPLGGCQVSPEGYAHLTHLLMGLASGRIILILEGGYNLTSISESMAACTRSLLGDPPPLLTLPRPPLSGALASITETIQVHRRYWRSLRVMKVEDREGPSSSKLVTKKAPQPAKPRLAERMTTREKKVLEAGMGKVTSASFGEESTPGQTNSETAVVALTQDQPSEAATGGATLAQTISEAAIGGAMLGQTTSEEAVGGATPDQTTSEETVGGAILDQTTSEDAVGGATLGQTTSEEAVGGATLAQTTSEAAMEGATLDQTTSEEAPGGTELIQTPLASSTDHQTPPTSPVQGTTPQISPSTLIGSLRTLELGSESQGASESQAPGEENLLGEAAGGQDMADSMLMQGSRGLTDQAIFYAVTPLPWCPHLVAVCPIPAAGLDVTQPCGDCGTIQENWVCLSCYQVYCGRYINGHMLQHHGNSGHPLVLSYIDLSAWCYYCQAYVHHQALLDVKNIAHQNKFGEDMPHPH

Mus musculus [19] = assay: Toxicity in FVB mouse assessed as effect on mean platelet volume at 50 mg/kg, po administered 5 times per week for 2 weeks measured during test (reference value: 8.4 +/- 0.5 microm^3); format: organism-based; set-up: dose 50 mg/kg, route oral; settings: in vivo, 336 h; procedure, shortened: as §1
HL-60 = assay: Antiproliferative activity against human HL60 cells after 48 hrs by cell titer-glo assay; format: functional, cell-based; settings: HL-60, 48 h

Histone deacetylase 1 (Homo sapiens), sequence (Q13547 whole entry): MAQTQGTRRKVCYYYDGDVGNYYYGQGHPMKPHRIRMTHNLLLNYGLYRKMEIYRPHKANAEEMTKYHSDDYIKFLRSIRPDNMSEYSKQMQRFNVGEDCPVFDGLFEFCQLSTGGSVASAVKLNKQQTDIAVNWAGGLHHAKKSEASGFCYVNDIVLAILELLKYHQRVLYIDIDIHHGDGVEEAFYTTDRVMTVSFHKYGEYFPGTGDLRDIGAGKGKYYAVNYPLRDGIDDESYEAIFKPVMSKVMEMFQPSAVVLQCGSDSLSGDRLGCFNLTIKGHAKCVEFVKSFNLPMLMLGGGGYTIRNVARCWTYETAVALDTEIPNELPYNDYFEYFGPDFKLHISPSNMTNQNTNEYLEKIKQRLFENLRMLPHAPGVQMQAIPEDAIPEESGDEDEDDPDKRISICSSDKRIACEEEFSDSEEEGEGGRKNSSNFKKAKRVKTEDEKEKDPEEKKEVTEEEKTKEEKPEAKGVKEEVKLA

O=C(CCCCCCC(=O)Nc1ccc(I)cc1)NO
Activity (Mus musculus [1]): 7.5 10^3/mm3 | selectivity ratio [2]: 30 | Activity (Mus musculus [3]): 8.02 10^6/mm3 | EC50 (U-937): 120 nM | Activity [4]: Active | EC50 (HT-29): 950 nM | Activity (Mus musculus [5]): Non-toxic | EC50 (K562): 1300 nM | Activity (Mus musculus [6]): 7.5 10^3/mm3 | Activity (Mus musculus [7]): 43.9 um3 | Activity (Mus musculus [8]): 99.7% | EC50 (Jurkat): 240 nM | Activity (Mus musculus [9]): 35.2% | Activity (Mus musculus [10]): 8.7 um3 | Activity (Mus musculus [11]): 537 10^3/mm3 | Activity (Mus musculus [12]): 478.3 10^3/mm3 | Activity (Mus musculus [13]): 43.7 um3 | Activity (Mus musculus [14]): Non-toxic | EC50 (SK-BR-3): 1100 nM | Activity (Mus musculus [15]): 6.9 10^6/mm3 | Activity (Mus musculus [16]): 97.8% | Activity (Mus musculus [17]): 30.2% | Activity [18]: Active | Activity (Mus musculus [19]): 8.6 um3 | EC50 (HL-60): 850 nM
